Assay results reported in ChEMBL document CHEMBL1122526, “Pyridonecarboxylic acids as antibacterial agents. 4. Synthesis and antibacterial activity of 7-(3-amino-1-pyrrolidinyl)-1-ethyl-6-fluoro-1,4 -dihydro-4-oxo-1,8-naphthyridine-3-carboxylic acid and its analogues” (1984).
Converted amounts (≈) assume the structure as drawn.

Legend:
Format in all cases: functional
[1] = test system: Escherichia coli; assay: In vitro antibacterial activity against Escherichia coli NIHJ JC-2
[2] = test system: Staphylococcus aureus; assay: In vitro for antibacterial activity against Staphylococcus aureus 209P JC-1
[3] = test system: Pseudomonas aeruginosa; assay: in vitro antibacterial activity against Pseudomonas aeruginosa Tsuchijima
[4] = test system: Escherichia coli; assay: Compound was evaluated in vivo for oral antibacterial activity against Escherichia coli P-5101 at a dose of 9E6
Procedure, shortened: (§1)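 Mice were given a systemic infection and then treated by the oral route. Challenge doses in cells per mouse were 5 × 10^8 for S. aureus 50774, 9 × 10^6 for E. coli P-5101 and 4 × 10^3 for P. aeruginosa 12. The protective dose is given in mg/kg.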

[5] = test system: Pseudomonas aeruginosa; assay: Compound was evaluated in vivo for oral antibacterial activity against Pseudomonas aeruginosa 12 at a dose of 4E3; procedure, shortened: as §1
[6] = test system: Staphylococcus aureus; assay: Compound was evaluated in vivo for oral antibacterial activity against Staphylococcus aureus 50774 at a dose of 5E8; procedure, shortened: as §1
[7] = test system: Pseudomonas aeruginosa; assay: Compound was evaluated in vivo for oral antibacterial activity iagainst Pseudomonas aeruginosa 12 at a dose of 4E3; procedure, shortened: as §1

Structure (SMILES)	MIC [1] [µg/mL]	MIC [2] [µg/mL]	MIC [3] [µg/mL]	ED50 [4] [mg/kg]	ED50 [5] [mg/kg]	ED50 [6] [mg/kg]	ED50 [7] [mg/kg]
CCn1cc(C(=O)O)c(=O)c2cc(F)c(N3CCC(O)CC3)nc21	3.13 (≈ 9.33 µM)	0.78 (≈ 2.33 µM)	6.25 (≈ 18.6 µM)				
CCn1cc(C(=O)O)c(=O)c2cc(F)c(N3CCC(NC=O)C3)nc21 (centres undefined)	0.78 (≈ 2.24 µM)	0.78 (≈ 2.24 µM)	3.13 (≈ 8.99 µM)				
CCn1cc(C(=O)O)c(=O)c2cc(F)c(N3CCC(OC=O)C3)nc21 (centres undefined)	1.56 (≈ 4.47 µM)	0.39 (≈ 1.12 µM)	3.13 (≈ 8.96 µM)				
CCn1cc(C(=O)O)c(=O)c2cc(F)c(N3CCC(NC)C3)nc21 (centres undefined)	0.2 (≈ 0.598 µM)	0.39 (≈ 1.17 µM)	1.56 (≈ 4.67 µM)	1.4	6.5	4.8	
CN(C)C1CCN(c2nc3c(cc2F)c(=O)c(C(=O)O)cn3CCF)C1 (centres undefined)	0.2 (≈ 0.546 µM)	0.78 (≈ 2.13 µM)	6.25 (≈ 17.1 µM)				
NC1CCN(c2nc3c(cc2F)c(=O)c(C(=O)O)cn3CCF)C1 (centres undefined)	0.1 (≈ 0.296 µM)	0.39 (≈ 1.15 µM)	0.39 (≈ 1.15 µM)	2.8	6.3	4.6	
CCn1cc(C(=O)O)c(=O)c2cc(F)c(N3CC(N)C3)nc21	0.1 (≈ 0.326 µM)	0.78 (≈ 2.55 µM)	0.78 (≈ 2.55 µM)	4.1	12.5	8.8	
C=Cn1cc(C(=O)O)c(=O)c2cc(F)c(N3CC(N)C3)nc21	0.1 (≈ 0.329 µM)	1.56 (≈ 5.13 µM)	0.39 (≈ 1.28 µM)				
C=Cn1cc(C(=O)O)c(=O)c2cc(F)c(N3CCC(NC(C)=O)C3)nc21 (centres undefined)	0.78 (≈ 2.16 µM)	1.56 (≈ 4.33 µM)	12.5 (≈ 34.7 µM)				
CNC1CCN(c2nc3c(cc2F)c(=O)c(C(=O)O)cn3CCF)C1 (centres undefined)	0.2 (≈ 0.568 µM)	0.78 (≈ 2.21 µM)	0.78 (≈ 2.21 µM)	2.8	19.3	15	
CCn1cc(C(=O)O)c(=O)c2cc(F)c(N3CCC(NN)C3)nc21 (centres undefined)	1.56 (≈ 4.65 µM)	0.39 (≈ 1.16 µM)	12.5 (≈ 37.3 µM)				
CC(=O)N(C)C1CCN(c2nc3c(cc2F)c(=O)c(C(=O)O)cn3CCF)C1 (centres undefined)	1.56 (≈ 3.96 µM)	0.39 (≈ 0.989 µM)	25 (≈ 63.4 µM)				
CCn1cc(C(=O)O)c(=O)c2cc(F)c(N3CCC(NCC(F)(F)F)C3)nc21 (centres undefined)	1.56 (≈ 3.88 µM)	0.78 (≈ 1.94 µM)	50 (≈ 124 µM)				
CCn1cc(C(=O)O)c(=O)c2cc(F)c(N3CCC(CNC(C)=O)CC3)nc21	1.56 (≈ 4 µM)	0.78 (≈ 2 µM)	25 (≈ 64 µM)				
CCn1cc(C(=O)O)c(=O)c2cc(F)c(N3CCC(N(C)C)C3)nc21 (centres undefined)	0.78 (≈ 2.24 µM)	1.56 (≈ 4.48 µM)	6.25 (≈ 17.9 µM)				
CCn1cc(C(=O)O)c(=O)c2cc(F)c(N3CCCC(N)C3)nc21 (centres undefined)	0.78 (≈ 2.33 µM)	0.78 (≈ 2.33 µM)	6.25 (≈ 18.7 µM)				
C=Cn1cc(C(=O)O)c(=O)c2cc(F)c(N3CCC(NC=O)C3)nc21 (centres undefined)	0.39 (≈ 1.13 µM)	0.78 (≈ 2.25 µM)	3.13 (≈ 9.04 µM)				
CCn1cc(C(=O)O)c(=O)c2cc(F)c(N3CCC(CN)CC3)nc21	1.56 (≈ 4.48 µM)	0.39 (≈ 1.12 µM)	12.5 (≈ 35.9 µM)				
CCn1cc(C(=O)O)c(=O)c2cc(F)c(N3CC(N)C(O)C3)nc21 (centres undefined)	1.56 (≈ 4.64 µM)	1.56 (≈ 4.64 µM)	3.13 (≈ 9.31 µM)				
C=Cn1cc(C(=O)O)c(=O)c2cc(F)c(N3CCC(N)C3)nc21 (centres undefined)	0.025 (≈ 0.0785 µM)	0.2 (≈ 0.628 µM)	0.2 (≈ 0.628 µM)	0.72	1.6	1.6	
CCn1cc(C(=O)O)c(=O)c2cc(F)c(N3CCCC(O)C3)nc21 (centres undefined)	3.13 (≈ 9.33 µM)	1.56 (≈ 4.65 µM)	25 (≈ 74.6 µM)				
CCn1cc(C(=O)O)c(=O)c2cc(F)c(N3CCC(N(C)C(C)=O)C3)nc21 (centres undefined)	6.25 (≈ 16.6 µM)	0.78 (≈ 2.07 µM)	25 (≈ 66.4 µM)				

Structure (SMILES)	MIC [1] [µg/mL]	MIC [2] [µg/mL]	MIC [3] [µg/mL]	ED50 [4] [mg/kg]	ED50 [5] [mg/kg]	ED50 [6] [mg/kg]	ED50 [7] [mg/kg]
CCn1cc(C(=O)O)c(=O)c2cc(F)c(N3CCC(NC(=O)c4ccccc4)CC3)nc21	12.5 (≈ 28.5 µM)	1.56 (≈ 3.56 µM)	> 100				
CC(=O)NC1CCN(c2nc3c(cc2F)c(=O)c(C(=O)O)cn3CCF)C1 (centres undefined)	1.56 (≈ 4.1 µM)	1.56 (≈ 4.1 µM)	25 (≈ 65.7 µM)				
CCn1cc(C(=O)O)c(=O)c2cc(F)c(N3CCC(NC(C)=O)C3)nc21 (centres undefined)	6.25 (≈ 17.2 µM)	0.78 (≈ 2.15 µM)	6.25 (≈ 17.2 µM)				
CCn1cc(C(=O)O)c(=O)c2cc(F)c(N3CCC(N)CC3)nc21	0.2 (≈ 0.598 µM)	0.2 (≈ 0.598 µM)	1.56 (≈ 4.67 µM)	6.3		> 25	16.2
CCn1cc(C(=O)O)c(=O)c2cc(F)c(N3CCC(Cl)C3)nc21 (centres undefined)	0.39 (≈ 1.15 µM)	0.2 (≈ 0.589 µM)	12.5 (≈ 36.8 µM)				
C=Cn1cc(C(=O)O)c(=O)c2cc(F)c(N3CCC(NCC(F)(F)F)C3)nc21 (centres undefined)	6.25 (≈ 15.6 µM)	1.56 (≈ 3.9 µM)	100 (≈ 250 µM)				
CCCNC1CCN(c2nc3c(cc2F)c(=O)c(C(=O)O)cn3CC)C1 (centres undefined)	6.25 (≈ 17.2 µM)	25 (≈ 69 µM)	> 100				
CCn1cc(C(=O)O)c(=O)c2cc(F)c(N3CCCC(C(N)=O)C3)nc21 (centres undefined)	12.5 (≈ 34.5 µM)	6.25 (≈ 17.2 µM)	50 (≈ 138 µM)				
C=Cn1cc(C(=O)O)c(=O)c2cc(F)c(N3CCC(N(C)C)C3)nc21 (centres undefined)	0.39 (≈ 1.13 µM)	3.13 (≈ 9.04 µM)	3.13 (≈ 9.04 µM)				
CCn1cc(C(=O)O)c(=O)c2cc(F)c(N3CC(OC)C3)nc21	3.13 (≈ 9.74 µM)	0.78 (≈ 2.43 µM)	6.25 (≈ 19.5 µM)				
C=Cn1cc(C(=O)O)c(=O)c2cc(F)c(N3CCC(N(C)C(C)=O)C3)nc21 (centres undefined)	3.13 (≈ 8.36 µM)	1.56 (≈ 4.17 µM)	25 (≈ 66.8 µM)				
CCn1cc(C(=O)O)c(=O)c2cc(F)c(N3CCC(O)C3)nc21 (centres undefined)	0.78 (≈ 2.43 µM)	0.39 (≈ 1.21 µM)	0.78 (≈ 2.43 µM)	6.8	42	5.5	
CCn1cc(C(=O)O)c(=O)c2cc(F)c(N3CCC(NC(=O)C(F)(F)F)C3)nc21 (centres undefined)	1.56 (≈ 3.75 µM)	0.78 (≈ 1.87 µM)	6.25 (≈ 15 µM)				
C=Cn1cc(C(=O)O)c(=O)c2cc(F)c(N3CCC(NC)C3)nc21 (centres undefined)	0.1 (≈ 0.301 µM)	0.78 (≈ 2.35 µM)	0.78 (≈ 2.35 µM)	2	3.7	1.6	
CCn1cc(C(=O)O)c(=O)c2cc(F)c(N3CC(O)C3)nc21	0.78 (≈ 2.54 µM)	0.78 (≈ 2.54 µM)	3.13 (≈ 10.2 µM)				
CCNC1CCN(c2nc3c(cc2F)c(=O)c(C(=O)O)cn3CC)C1 (centres undefined)	0.78 (≈ 2.24 µM)	0.78 (≈ 2.24 µM)	3.13 (≈ 8.98 µM)				
CCOC1CN(c2nc3c(cc2F)c(=O)c(C(=O)O)cn3CC)C1	3.13 (≈ 9.33 µM)	0.78 (≈ 2.33 µM)	25 (≈ 74.6 µM)				
CCn1cc(C(=O)O)c(=O)c2cc(F)c(N3CC(N4CCOCC4)C3)nc21	6.25 (≈ 16.6 µM)	1.56 (≈ 4.14 µM)	50 (≈ 133 µM)				
CCn1cc(C(=O)O)c(=O)c2cc(F)c(N3CCC(NC(N)=O)C3)nc21 (centres undefined)	3.13 (≈ 8.61 µM)	6.25 (≈ 17.2 µM)	25 (≈ 68.8 µM)				
CCn1cc(C(=O)O)c(=O)c2cc(F)c(N3CCNCC3)nc21 [ENOXACIN]	0.2 (≈ 0.624 µM)	0.78 (≈ 2.44 µM)	0.78 (≈ 2.44 µM)	1.8	9	10	
CCn1cc(C(=O)O)c(=O)c2cc(F)c(N3CCC(N)C3)nc21 (centres undefined) [ESAFLOXACIN]	0.1 (≈ 0.312 µM)	0.2 (≈ 0.624 µM)	0.39 (≈ 1.22 µM)	1.7	3.7	3	
